Screens: PubChem BioAssay, several laboratories
CHOP UPR activ: activators of apoptotic CHOP UPR arm, primary screen, cell-based, CHO-CHOP luciferase reporter, luminescence, uHTS | UPR activation; percent of tunicamycin response over DMSO baseline | activation, % at 10 µM | AID 449763, 2010 | 330,000 tested, 0.34% active;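 active = at 10 µM dose, activation of 40% or more, normalized to positive control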;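 note: 100% = tunicamycin at 10 µg/mL and 0% = DMSO alone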
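System: CHO CHOP reporter cells. Amount: 500 cells per well. Buffer or medium: F12 medium, 10% FBS. Compound dosing: one dose, 10 µM in 0.5% DMSO. Incubation: 6 h compound exposure at 37 °C after overnight seeding. Technique: Steady-Glo luciferase luminescence. Benchmarks: tunicamycin and DMSO controls.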
MPTP block: mitochondrial permeability transition pore inhibitors, primary screen, biochemical, isolated mouse mitochondria, absorbance; 360,000 tested, 1.4% active; inhibition, % at 10 µM; Ca2+ swelling absorbance, 30 min; AID 602449, 2012;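 active = inhibition of 50% or more, scaled per plate between neutral and stimulator controls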;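 note: 0% = DMSO wells given calcium and 100% = 1 mM EGTA wells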
aDG glyco up: activators of alpha-DG glycosylation, primary screen, uHTS, Pro5-aDG cells, AlphaScreen; 360,000 tested, 0.22% active; AID 624168, 2012; activation, % at 10 µM; alpha-DG glycosylation AlphaScreen (IIH6); 0% Pro5, 100% B10-LARGE cell signal;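 active = activation of at least 8% versus controls, or a plate z-score of at least 8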;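 note: Pro5 are CHO cells carrying HIG-tagged alpha-DG that lacks glycosylation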
GRIN3A LBD mod: binders of NR3A ligand-binding domain, primary screen, biophysical, differential scanning fluorimetry, uHTS; Glutamate receptor ionotropic, NMDA 3A (GRIN3A) ligand-binding domain; NR3A LBD differential scanning fluorimetry, Tm shift; 0% = protein alone, 100% = glycine-bound protein; Tm shift relative to glycine control, % at 25 µM; 340,000 tested, 2.5% active;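 active = melting temperature shift of at least 10% of the positive control shift, at one fixed dose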
UPR XBP1 act: activators of adaptive XBP1 UPR arm, primary screen, cell-based, CHO-XBP1 luciferase reporter, luminescence, uHTS | IRE1-XBP1 UPR activation; percent of tunicamycin response, DMSO as zero | activation, % at 20 µM | 330,000 tested, 0.33% active;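 active = versus positive control, 20 µM dose yields 30% or more activation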;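 note: 100% = tunicamycin at 10 µg/mL and 0% = DMSO only wells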
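Material: CHO-XBP1 cells stably carrying IRE1-XBP1-driven luciferase reporter / Amount: 1000 cells per well / Compound: 20 µM, 1% DMSO / Times: 6 h treatment, 37 °C / Detection: luciferase luminescence / Measure: % activation of reporter signal versus tunicamycin and DMSO controls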
CHOP inhibitor: inhibitors of CHOP promoter induction, primary screen, cell-based, unfolded protein response, luciferase reporter. CHO-K1 CHOP-promoter luciferase, tunicamycin-induced, 15-18 h. inhibition, % at 10 µM. 220,000 tested, 3.8% active;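 active = compounds that reduced the stress-induced luciferase reporter signal by more than about 70% of percent inhibition, limit read from the data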;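 note: 0% = tunicamycin plus vehicle and 100% = wells without tunicamycin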
MPTP counter: fluorescence retest of MPTP screen hits in isolated mitochondria, single concentration; shares compounds with MPTP block; membrane potential, Rhodamine 123 fluorescence; inhibition, % at 10 µM; 5,000 tested, 78% active; in the data active = inhibition above about 22%;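 note: 0% = DMSO vehicle and 100% = positive control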
MPTP abs DR: mitochondrial permeability transition pore inhibitors, dose response, biochemical, absorbance, uHTS hits | shares compounds with MPTP block | 780 tested, 58% active | AID 651561, 2012 | isolated mitochondria swelling | IC50, µM; in the data active = IC50 below about 20 µM
MPTP cs DR: fluorescent counter-screen in isolated mitochondria, dose response, counter-screen for MPTP inhibitor project, biochemical, fluorescence, uHTS hits | IC50, µM | shares compounds with MPTP block | 780 tested, 49% active | isolated mitochondria counterscreen, fluorescence read-out; in the data active = IC50 below about 80 µM
Starred values were filed as active, the others as inactive; i = inactive; x = not tested or not shown. Shown are actives, neighbours in structure and some others; about 5.6% of the full set was active somewhere.

SMILES	CHOP UPR activ	MPTP block	aDG glyco up	GRIN3A LBD mod	UPR XBP1 act	CHOP inhibitor	MPTP counter	others
N#CCCN(C(=O)COC(=O)C1CCN(S(=O)(=O)c2ccccc2C(F)(F)F)CC1)c1ccccc1	x	-2	1	3	x	x	x
COc1ccccc1NCCC(=O)OCC(=O)Nc1ccccc1Cl	-2	-1	0	-1	-2	x	x
COc1cccc(CNCC(O)COc2ccc(C(=O)c3ccccc3)cc2)c1 (stereo unspecified)	0	84*	0	-2	1	x	1	MPTP abs DR=i;MPTP cs DR=51*
Cc1ccc(-n2cccc2/C=C2/C(=N)N3C(=NC2=O)SN=C3S(C)(=O)=O)cc1Cl	x	26	0	2	x	1	x
CCCCc1ccc(NC(=S)N2CCCC2)cc1	4	0	0	2	3	x	x
CCSc1nnc(NC(=O)C(CC)(C(F)(F)F)C(F)(F)F)s1	-2	54*	0	-5	-8	21	106*
C/C(=N\NC(=O)Cc1ccccc1)c1ccc(Br)s1	2	-1	0	2	-1	x	x
Oc1ccccc1-c1n[nH]c(-c2ccccc2O)n1	x	87*	0	23*	x	x	84*
CCN1CCN(Cc2ccc(NC(=O)Nc3ccc(SC)cc3)cc2)CC1	5	52*	2	0	-1	25	-10	MPTP abs DR=i;MPTP cs DR=>80
Cc1nc2ccccc2c(N)c1C(=O)/C=C/c1ccccc1	0	96*	1	-1	-1	x	84*
Fc1ccc2nc(Nc3nc4c(F)cc(F)cc4s3)sc2c1	x	97*	0	34*	x	10	71*
CC(OC(=O)CCCN=C1NS(=O)(=O)c2ccccc21)C(=O)NC1CCCCC1C (stereo unspecified)	-1	1	0	0	-5	x	x
COc1cc(/C=C/C(=O)c2c(O)ccc3c(C)cc(=O)oc23)ccc1O	33	-3	0	-2	4	-38	x
Cc1cc(C)n(C(=O)/C(C#N)=N/Nc2cc(Cl)cc(Cl)c2)n1	1	103*	-1	4	0	35	94*
COc1c(Br)cc([N+](=O)[O-])c(OC)c1C(=O)NC(=O)Nc1cc(Cl)cc(Cl)c1	8	83*	0	13*	15	23	85*
Cc1cc(NC(=O)c2cc3cccc([N+](=O)[O-])c3[nH]2)ccc1F	7	83*	0	29*	2	-6	69*
CCCn1nc(C(=O)Nc2cccc(S(=O)(=O)N(C)c3ccccc3)c2)c2ccccc2c1=O	4	0	0	-20	-4	x	x
CCOC(=O)c1ccc(N2CCN(c3ccccc3F)CC2)c(NC(=O)Nc2cccc(OC)c2)c1	8	78*	0	11*	-1	35	84*
Cn1c(=O)n(Cc2ccc(Cl)cc2)c(=O)c2c1nc1n2CCN1Cc1ccco1	-1	6	0	0	0	22	x
CC1CCCN(CCC(=O)c2ccc(Br)cc2)C1 (stereo unspecified)	-3	114*	1	1	0	-35	5	MPTP abs DR=5.7*;MPTP cs DR=>80
Cc1cc(NC(=O)CSc2sc3c(O)cc(=O)[nH]c3c2C#N)ccc1Br	1	0	0	2	-4	x	x
O=C(NC1CCCc2c1cnn2-c1ccc(F)cc1F)c1ccccc1N1CCOCC1 (stereo unspecified)	2	1	0	0	-5	x	x
O=C(Nc1cccc(F)c1)Nc1cccc(Cl)c1	5	88*	0	42*	-3	x	80*
O=S(=O)(NC1c2cccc3cccc(c23)C1N1CCNCC1)c1ccc(Cl)cc1 (stereo unspecified)	3	81*	6	-1	-1	0	-8	MPTP abs DR=3.2*;MPTP cs DR=>80
O=C(Cc1ccccc1)N/N=C/c1ccc([N+](=O)[O-])s1	3	-27	3	-2	4	-79	x
SMILES	CHOP UPR activ	MPTP block	aDG glyco up	GRIN3A LBD mod	UPR XBP1 act	CHOP inhibitor	MPTP counter	others
CCOC(=O)N1CCN(S(=O)(=O)N2CCCC(C(=O)NCc3ccc(C)cc3)C2)CC1 (stereo unspecified)	x	1	0	x	x	x	x
O=C(COC(=O)CCSc1ccccc1)Nc1ccc(F)cc1Cl	1	2	0	1	4	61	x
Cc1c(C(=O)N(C)Cc2cccc(F)c2)oc2c(Cl)cccc12	1	1	0	-1	2	x	x
CC(=O)Nc1ccc(OS(=O)(=O)c2ccc([N+](=O)[O-])cc2)cc1	-2	-1	1	-6	10	-8	x
CC(OC(=O)c1cccc(S(=O)(=O)Nc2cccc(C(F)(F)F)c2)c1)C(=O)Nc1ccc2c(c1)OCCO2 (stereo unspecified)	-2	67*	0	26*	-4	37	69*
CC(NC(=S)Nc1ccc(OC(F)F)c(Cl)c1)C(C)(C)C (stereo unspecified)	1	93*	2	6	0	70	95*
Brc1ccc(N/N=C(/N=Nc2nn[nH]n2)c2ccccc2)cc1	-3	85*	1	4	-2	71*	30*
O=C(Cc1ccc(Cl)cc1)Nc1ncc([N+](=O)[O-])s1	x	96*	0	-7	x	21	89*
O=C(CSc1nc(O)cc(=O)n1-c1ccccc1)Nc1ccc(Br)cn1	0	-1	0	-2	0	1	x
O=C(CCc1ccccc1)N/N=C/c1cc(Br)ccc1O	1	91*	0	-20	0	76*	80*
CCOC(=O)C1=NOC2(C1)C(=O)Nc1ccc(OC)cc12 (stereo unspecified)	x	1	0	x	x	x	x
O=C(CSc1nnc2c(n1)[nH]c1ccccc12)Nc1cccc(S(=O)(=O)N2CCOCC2)c1	1	52*	0	-3	-1	7	35*
CCCN(CCC)CC(O)Cn1cc(/C=C/C(=O)c2cccs2)c2ccccc21 (stereo unspecified)	x	74*	1	-2	x	3	-16
